{
  "source": "paper PMC10413468",
  "about": "(ACS Omega, 2023)",
  "key": {"[1]": {"test_system": "WI-38 (human lung fibroblast normal) cells", "assay": "MTT cytotoxicity assay, WI-38", "format": "cell-based", "details": "read-out: IC50 WI-38 (normal), lung, 48 h, mean ± SD", "procedure,_shortened": "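WI-38 lung fibroblast normal cells grown in Eagle's MEM with 10% FBS and penicillin/streptomycin at 37 °C, 5% CO2. 1 × 10^4 cells/well given dicopper complexes (1–400 or 1–1000 μM) or cisplatin (0.1–20 μM) for 48 h; medium-only controls. PBS rinses, MTT 0.5 mg mL–1 for 3 h, DMSO solubilisation. IC50 from viability vs log[conc]; ≥3 repeats, mean ± SD.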"}, "[2]": {"test_system": "PK-59 (pancreas cancer) cells", "assay": "MTT cytotoxicity assay, PK-59", "format": "cell-based, human", "procedure,_shortened": "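PK-59 pancreas cancer cells cultured in RPMI 1640 with 10% FBS and penicillin/streptomycin (37 °C, humidified 5% CO2). 1 × 10^4 cells/well exposed 48 h to dicopper complexes (1–400 or 1–1000 μM) or cisplatin (0.1–20 μM). After PBS rinses, MTT 0.5 mg mL–1 for 3 h, then DMSO. IC50 from viability vs log[conc]; ≥3 repeats, mean ± SD. SF = IC50(2C6)/IC50(PK-59).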"}, "[3]": {"test_system": "2C6 (human embryonic pancreas normal) cells", "assay": "MTT cytotoxicity assay, 2C6", "format": "cell-based", "details": "read-out: IC50 2C6 (normal), pancreas, 48 h, mean ± SD", "procedure,_shortened": "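2C6 pancreas normal cells kept in Ham F10 with 10% newborn calf serum, 5% FBS, 2.5% horse serum and penicillin/streptomycin at 37 °C, 5% CO2. Seeded at 1 × 10^4 cells/well. Exposed 48 h to dicopper complexes (1–400 or 1–1000 μM) or cisplatin (0.1–20 μM); medium-only controls. PBS rinses, MTT 0.5 mg mL–1 for 3 h, DMSO solubilisation. IC50 from viability vs log[conc]; ≥3 repeats, mean ± SD.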"}, "[4]": {"test_system": "A549 (human lung cancer) cells", "assay": "MTT cytotoxicity assay, A549", "format": "cell-based", "procedure,_shortened": "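A549 lung cancer cells grown in low-glucose DMEM with 10% FBS and penicillin/streptomycin (37 °C, 5% CO2). Plated at 1 × 10^4 cells/well. Treated 48 h with dicopper complexes (1–400 or 1–1000 μM) or cisplatin (0.1–20 μM). Wells rinsed with PBS, then MTT 0.5 mg mL–1 for 3 h and DMSO. IC50 from viability vs log[conc]; ≥3 repeats, mean ± SD. SF = IC50(WI-38)/IC50(A549).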"}, "[5]": {"test_system": "HeLa (human cervical cancer) cells", "assay": "MTT cytotoxicity assay, HeLa", "format": "cell-based", "details": "read-out: IC50 HeLa (cancer), cervical, 48 h, mean ± SD", "procedure,_shortened": "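HeLa cervical cancer cells maintained in high-glucose D-MEM with 10% FBS and penicillin/streptomycin at 37 °C, 5% CO2. 1 × 10^4 cells/well incubated 48 h with dicopper complexes (1–400 or 1–1000 μM) or cisplatin (0.1–20 μM); blank and control wells got medium only. PBS wash, MTT (0.5 mg mL–1, 3 h), formazan dissolved in DMSO. IC50 from viability vs log[conc]; ≥3 repeats, mean ± SD.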"}},
  "data": [
    {"smiles": "N.N.[Cl][Pt][Cl]", "note": "[cisplatin]", "values": [
      {"measurement": "IC50", "setting": "[1]", "value": "4550 ± 30", "unit": "nM"},
      {"measurement": "SF (selectivity factor), pancreas", "setting": "[2]; (IC50 of normal cells)/(IC50 of cancer cells), 2C6/PK-59, 48 h", "value": 0.6},
      {"measurement": "IC50", "setting": "[2]; read-out: IC50 PK-59 (cancer), pancreas, MTT assay, 48 h, mean ± SD", "value": "2010 ± 20", "unit": "nM"},
      {"measurement": "IC50", "setting": "[3]", "value": "1150 ± 80", "unit": "nM"},
      {"measurement": "SF (selectivity factor), lung", "setting": "[4]; (IC50 of normal cells)/(IC50 of cancer cells), WI-38/A549, 48 h", "value": 2.5},
      {"measurement": "IC50", "setting": "[4]; read-out: IC50 A549 (cancer), lung, MTT assay, 48 h, mean ± SD", "value": "1830 ± 30", "unit": "nM"},
      {"measurement": "IC50", "setting": "[5]", "value": "930 ± 10", "unit": "nM"}
    ]}
  ]
}
